Reference: ChEMBL document CHEMBL1134638, “Synthetic 2-aroylindole derivatives as a new class of potent tubulin-inhibitory, antimitotic agents” (J Med Chem, 2001)
pIC50: −log10 of the molar value. Values after ≈ are worked out from the molar mass of the structure shown.

How the values were obtained:
Tubulin = Tubulin (Bos taurus, UniProt Q6B856+Q862L2+Q862F3); experiment: Inhibition of tubulin polymerization; No effect at a concentration up to 10 uM; type: functional
SK-OV-3 [1] = experiment: In vitro inhibitory activity against SK-OV-3 cells using XTT proliferation assay.; type: functional, cell-based; details: Homo sapiens
Summary of the method: (§1)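 XTT proliferation assay measuring cellular metabolic activity after 48 h incubation with compound. Compounds dissolved in DMSO at 1 mg/mL stock. IC50 or estimates obtained by nonlinear regression. Each experiment at least in duplicate.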

HeLa [2] = experiment: In vitro inhibitory activity against HeLa/KB cells using XTT proliferation assay.; type: functional, cell-based; details: Homo sapiens; summary of the method: as §1
Tumor Cell line = experiment: Mean cytotoxicity against a panel of human tumor cell lines; type: functional
Summary of the method: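 Modified propidium iodide assay quantifying dead cells by DNA/RNA staining, run on a human tumor cell panel (breast, colon, stomach, lung, melanoma, ovary, renal, soft tissue lines). Growth inhibition expressed as % T/C; IC70 per line from concentration-viability plots. Mean IC70 is the geometric mean across lines; unreached values set to the lowest or highest concentration tested.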

Tubulin beta chain [3] = molecular target: T1, Tubulin beta chain (Bos taurus, UniProt Q6B856); experiment: Inhibition of tubulin polymerization.; type: functional
U373 MG [4] = experiment: Cytotoxicity against U373 astrocytoma cells.; type: functional, cell-based, U-373MG ATCC; details: Homo sapiens; summary of the method: as §1
U373 MG [5] = experiment: Cell cycle arrest activity against U373 astrocytoma cells.; type: functional, cell-based, U-373MG ATCC; details: Homo sapiens
Summary of the method: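 U373 cells (5 × 10^6) exposed to compound for 24 h at 37 °C, trypsinised, washed in PBS, fixed in 80% methanol 30 min on ice. Stained with 20 µg/mL propidium iodide plus 1 mg/mL RNase A in PBS/0.1% saponin, 30 min at 37 °C. DNA content read by flow cytometry; G2/M fraction modelled. IC50 by nonlinear regression of dose-response.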

[6] = molecular target: Tubulin beta chain (Bos taurus) (UniProt Q6B856)
[7] = molecular target: Tubulin beta chain (Bos taurus) (UniProt Q6B856); remark: listed apart in the source
SK-OV-3 [8] = experiment: In vitro inhibitory activity against SK-OV-3 cells using XTT proliferation assay; type: functional, cell-based; details: Homo sapiens; summary of the method: as §1
HeLa [9] = experiment: In vitro inhibitory activity against HeLa/KB cells using XTT proliferation assay; type: functional, cell-based; details: Homo sapiens; summary of the method: as §1
Tubulin beta chain [10] = molecular target: T1, Tubulin beta chain; experiment: Inhibition of tubulin polymerization; type: functional
Summary of the method: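 Bovine brain tubulin with MAPs, prepared by polymerization/depolymerization cycles (0.8 mg/mL), incubated with compound (4 µg/mL for screening, a concentration range for IC50). Run in PEM buffer pH 6.6 with 1 mM GTP at 37 °C for 1 h. Microtubules collected on 0.22 µm filters, stained with amido black, eluted, absorbance read at 600 nm.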

[11] = molecular target: Tubulin beta chain (Bos taurus) (UniProt Q6B856); experiment: beta-Tubulin GTPase activity at 1 uM concentration
Summary of the method: (§2)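 MAP-free purified bovine brain tubulin (1 mg/mL) in PEM pH 6.6 with 1 mM MgCl2, 100 µM [α-32P]GTP and 1 M monosodium glutamate. Compound added beforehand, final 1% DMSO. Incubated 1 h at 37 °C, stopped with 1% SDS. GDP/GTP separated by PEI-cellulose TLC in 0.35 M (NH4)2CO3 and quantified by phosphorimager as the GDP/GTP ratio.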

[12] = molecular target: Tubulin beta chain (Bos taurus) (UniProt Q6B856); experiment: beta-Tubulin GTPase activity at 10 uM concentration; summary of the method: as §2

T1 sequence (Q6B856 whole entry): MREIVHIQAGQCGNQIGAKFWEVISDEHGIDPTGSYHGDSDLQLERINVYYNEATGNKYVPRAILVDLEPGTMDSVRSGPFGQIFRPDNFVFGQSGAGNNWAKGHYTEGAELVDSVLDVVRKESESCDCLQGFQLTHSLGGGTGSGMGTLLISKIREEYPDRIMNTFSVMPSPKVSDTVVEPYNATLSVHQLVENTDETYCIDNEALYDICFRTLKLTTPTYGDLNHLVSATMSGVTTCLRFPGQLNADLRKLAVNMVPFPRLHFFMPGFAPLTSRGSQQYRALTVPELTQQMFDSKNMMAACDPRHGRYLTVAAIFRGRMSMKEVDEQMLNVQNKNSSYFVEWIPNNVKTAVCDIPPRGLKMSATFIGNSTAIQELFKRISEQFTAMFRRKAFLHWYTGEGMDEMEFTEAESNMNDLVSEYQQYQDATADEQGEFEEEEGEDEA
Sequence of Tubulin beta chain (Bos taurus) (Q6B856 whole entry): as above

Structure (SMILES)	pIC50 (SK-OV-3 [1])	pIC50 (HeLa [2])	pIC50 (Tubulin beta chain [3])	further results
COc1cc(C(=O)c2cc3ccccc3[nH]2)cc(OC)c1OC	5.02	5.19		IC50 (Tubulin): No effect
COc1ccc2[nH]c(C(=O)c3cccc([N+](=O)[O-])c3)cc2c1	7.00	7.00	6.07	IC70 (Tumor Cell line): 1.4 µg/mL (≈ 4.73 µM)
COc1ccc2[nH]c(C(=O)c3cccc(OC)c3OC)cc2c1	5.49	5.19	< 5.00	
CCCC(=O)Oc1cccc(C(=O)c2cc3cc(OC)ccc3[nH]2)c1	6.62	6.57	6.07	
COc1ccc(C(=O)c2cc3cc(OC)ccc3[nH]2)c(OC)c1	5.99	7.00	5.25	IC70 (Tumor Cell line): 1.74 µg/mL (≈ 5.59 µM)
COc1ccc2[nH]c(C(=O)c3ccc(C)cc3)cc2c1	5.73	6.42	5.82	
COc1ccc2[nH]c(C(=O)c3c(F)cccc3F)cc2c1	5.06	5.16		IC50 (Tubulin): No effect
COc1ccc2[nH]c(C(=O)c3cc(OC)c(OC)c(OC)c3)cc2c1	7.24	7.54	6.00	pIC50 (U373 MG [4]): 7.14; pIC50 (U373 MG [5]): 7.44; IC70 (Tumor Cell line): 0.17 µg/mL (≈ 0.498 µM)
COc1ccc2[nH]c(C(=O)c3ccccc3F)cc2c1	6.13	6.43	6.00	
COc1ccc2[nH]c(C(=O)c3ccccc3[N+](=O)[O-])cc2c1	< 4.97	< 5.00	< 5.00	
COc1cccc(C(=O)c2cc3cc(OC)ccc3[nH]2)c1	7.96	7.96	6.28	pIC50 (U373 MG [4]): 7.55; pIC50 (U373 MG [5]): 7.97; IC70 (Tumor Cell line): 0.27 µg/mL (≈ 0.96 µM)
COc1cccc(C(=O)c2cc3cc(C)ccc3[nH]2)c1	< 4.92	< 4.92	< 5.00	
COc1ccc2[nH]c(C(=O)c3ccc(Br)cc3)cc2c1	6.04	6.04	5.37	IC70 (Tumor Cell line): 2.56 µg/mL (≈ 7.75 µM)
COc1ccc2[nH]c(C(=O)c3cccc(OCc4ccccc4)c3)cc2c1	< 5.07	< 5.07		IC50 (Tubulin): No effect
COc1ccc2[nH]c(C(=O)c3cccc(OC)c3[N+](=O)[O-])cc2c1	< 5.01	< 5.01	< 5.00	
CC(=O)O[C@H]1C(=O)[C@@]2(C)[C@H]([C@H](OC(=O)c3ccccc3)[C@]3(O)C[C@H](OC(=O)[C@H](O)[C@@H](NC(=O)c4ccccc4)c4ccccc4)C(C)=C1C3(C)C)[C@]1(OC(C)=O)CO[C@@H]1C[C@@H]2O				GTPase Activity [6]: 3.3; GTPase Activity [7]: 1.4
COc1ccc2[nH]c(C(=O)c3ccc(F)cc3)cc2c1	5.13	5.25		
COc1ccc2[nH]c(C(=O)c3ccc(OC)c(OC)c3OC)cc2c1	7.06	7.23	< 5.00	IC70 (Tumor Cell line): 0.73 µg/mL (≈ 2.14 µM)
COc1ccc2[nH]c(C(=O)c3ccc(OC)c(OC)c3)cc2c1	5.79	5.88	6.09	
CCc1ccc(C(=O)c2cc3cc(OC)ccc3[nH]2)cc1	4.94	5.05	< 5.00	
COc1ccccc1C(=O)c1cc2cc(C)ccc2[nH]1	6.12	6.42	5.46	IC70 (Tumor Cell line): 2.03 µg/mL (≈ 7.65 µM)
COc1ccc2[nH]c(C(=O)c3ccc(Cl)cc3)cc2c1	5.76	5.46	5.30	
COc1ccc2[nH]c(C(=O)c3cccc(SC(F)(F)F)c3)cc2c1				pIC50 (SK-OV-3 [8]): 6.20; pIC50 (HeLa [9]): 6.06; pIC50 (Tubulin beta chain [10]): < 5.00
COc1cc(OC)cc(C(=O)c2cc3cc(OC)ccc3[nH]2)c1	7.72	7.72	6.09	
COc1ccc2[nH]c(C(=O)c3cccc(C(F)(F)F)c3)cc2c1	7.52	7.52	5.82	

Structure (SMILES)	pIC50 (SK-OV-3 [1])	pIC50 (HeLa [2])	pIC50 (Tubulin beta chain [3])	further results
COc1cc(OC)c(OC)c(C(=O)c2cc3cc(OC)ccc3[nH]2)c1	5.03	5.06		IC50 (Tubulin): No effect
COc1ccc2[nH]c(C(=O)c3cccc(SC(F)F)c3)cc2c1				pIC50 (SK-OV-3 [8]): 6.44; pIC50 (HeLa [9]): 6.41; pIC50 (Tubulin beta chain [10]): 5.68
COc1cc(C(=O)c2cc3cc(C)ccc3[nH]2)cc(OC)c1OC	7.52	7.52	6.07	IC70 (Tumor Cell line): 1.17 µg/mL (≈ 3.6 µM)
COc1cc2c(c(OC)c1OC)-c1ccc(OC)c(=O)cc1[C@@H](NC(C)=O)CC2 [COLCHICINE]	7.70	7.64		
COc1ccc2[nH]c(C(=O)c3ccccc3N)cc2c1	5.42	5.42	5.17	IC70 (Tumor Cell line): 1.44 µg/mL (≈ 5.41 µM)
CCCc1ccc(C(=O)c2cc3cc(OC)ccc3[nH]2)cc1	< 4.96	< 4.96	< 5.00	
COc1ccc2[nH]c(C(=O)c3c(F)cccc3Cl)cc2c1	< 4.98	< 4.98	< 5.00	
COc1ccccc1C(=O)c1cc2ccccc2[nH]1	< 4.90	< 4.90	< 5.00	
CC[C@]1(O)C[C@H]2CN(CCc3c([nH]c4ccccc34)[C@@](C(=O)OC)(c3cc4c(cc3OC)N(C=O)[C@H]3[C@@](O)(C(=O)OC)[C@H](OC(C)=O)[C@]5(CC)C=CCN6CC[C@]43[C@@H]65)C2)C1				GTPase Activity [6]: 5.3; GTPase Activity [7]: 0.09
CCCCCOc1ccc(C(=O)c2cc3cc(OC)ccc3[nH]2)cc1	< 5.02	< 5.02		IC50 (Tubulin): No effect
COc1ccc2[nH]c(C(=O)c3cccc(N)c3C)cc2c1	4.94	4.94	< 5.00	
COC(=O)Nc1nc2cc(C(=O)c3cccs3)ccc2[nH]1				GTPase Activity [11]: 4.9; GTPase Activity [12]: 9
COc1ccc2[nH]c(C(=O)c3cccc4ccccc34)cc2c1				IC70 (Tumor Cell line): 0.88 µg/mL (≈ 2.92 µM)
COc1ccc2[nH]c(C(=O)c3cccc([N+](=O)[O-])c3C)cc2c1	< 4.99	< 4.99	< 5.00	
COc1ccc2[nH]c(C(=O)c3cc(C)ccc3C)cc2c1	6.14	6.14	5.28	
COc1ccc2[nH]c(C(=O)c3ccc(C(C)(C)C)cc3)cc2c1	< 4.98	< 4.98		IC50 (Tubulin): No effect
COc1ccc2[nH]c(C(=O)c3ccc(Cl)c(Cl)c3)cc2c1	7.00	7.00	5.60	IC70 (Tumor Cell line): 1.34 µg/mL (≈ 4.19 µM)
COc1ccc2[nH]c(C(=O)c3ccccc3C)cc2c1	6.42	5.92	5.32	
COc1ccc2[nH]c(C(=O)c3cccc(F)c3)cc2c1	7.82	7.59	6.41	
COc1ccc2c(c1)cc(C(=O)c1ccccc1)n2CCN1CCOCC1				IC70 (Tumor Cell line): 2.95 µg/mL (≈ 8.09 µM)
COc1ccc2[nH]c(C(=O)c3cccc(N)c3)cc2c1	6.64	6.47	6.00	
COc1ccc2[nH]c(C(=O)c3ccccc3OC)cc2c1	6.96	7.44	5.89	IC70 (Tumor Cell line): 0.35 µg/mL (≈ 1.24 µM)
COc1ccc2[nH]c(C(=O)c3cccc(OC(F)(F)F)c3)cc2c1	6.68	6.57	5.77	
COc1ccc(C(=O)c2cc3cc(OC)ccc3[nH]2)cc1	4.94	4.94		IC50 (Tubulin): No effect
COc1ccc2[nH]c(C(=O)c3cccc(O)c3)cc2c1	6.66	6.66	6.18	
